Assay results reported in ChEMBL document CHEMBL2016555, “4-Methoxy-N-[2-(trifluoromethyl)biphenyl-4-ylcarbamoyl]nicotinamide: A Potent and Selective Agonist of S1P1” (ACS Med Chem Lett, 2011).
≈ marks a conversion by molar mass, not a printed value.

What was measured:
[1] = molecular target: T1, Sphingosine 1-phosphate receptor 1 (Homo sapiens, UniProt P21453); test: Agonist activity at human S1P1 expressed in U2OS cells coexpressing eGFP assessed as receptor internalization after 1 hr by microscopic analysis relative to 1-(4-(6-benzylbenzofuran-2-yl)-3-fluorobenzyl)azetidine-3-carboxylic acid; format: functional, cell-based
How it was run: (§1)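 Human S1P1–eGFP fusion protein expressed in U2OS cells; agonism read as receptor internalization; EC50 derived, efficacy expressed relative to 1-(4-(6-benzylbenzofuran-2-yl)-3-fluorobenzyl)azetidine-3-carboxylic acid at 1.0 μM.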

[2] = Intrinsic clearance in rat liver microsomes after 30 mins; format: ADME, Microsome; conditions: read-out: CLH
[3] = Solubility of the compound in phosphate buffer saline at pH 7.4; format: physicochemical; conditions: phosphate buffered saline
[4] = Solubility of the compound in simulated intestinal fluid; format: physicochemical
[5] = molecular target: T1, Sphingosine 1-phosphate receptor 1; test: Agonist activity at human S1P1 expressed in U2OS cells coexpressing eGFP assessed as receptor internalization after 1 hr by microscopic analysis; format: functional, cell-based; how it was run: as §1
[6] = molecular target: Sphingosine 1-phosphate receptor 3 (Homo sapiens, UniProt Q99500); test: Agonist activity at human S1P3 expressed in CHO-K1 cells coexpressing Gq/i5 assessed as intracellular calcium release by fluorimetry; format: functional, cell-based
How it was run: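 CHO-K1 cells expressing the human S1P receptor subtype plus chimeric Gq/i5; Ca2+ mobilization measured; efficacy relative to S1P at 0.20 μM; compounds not reaching >10% of control activity reported as > highest concentration tested.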

[7] = Efflux ratio of apparent permeability across pig LLC-PK1 cells; format: ADME, cell-based, Sus scrofa
How it was run: (§2)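 Permeability across porcine proximal tubule LLC-PK1 cell monolayers; apparent permeability (Papp) and efflux ratio determined.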

[8] = Apparent permeability across pig LLC-PK1 cells; format: ADME, cell-based, Sus scrofa; how it was run: as §2
[9] = Solubility of the compound in 0.01 M aqueous HCl; format: physicochemical
[10] = test system: Rattus norvegicus; test: Immunosuppressive activity in Lewis rat assessed as change in peripheral lymphocyte count at 1 mg/kg, po after 24 hrs relative to vehicle treated control; format: functional
How it was run: (§3)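 Female Lewis rats (N = 5/group) given one oral dose of 1 mg/kg (20% captisol, 1% HPMC, 1% pluronic F68, pH 2.1 with MSA); blood lymphocyte count and total plasma compound measured at 24 h; POC vs vehicle, ANOVA/Dunnett's test.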

[11] = Plasma concentration in Lewis rat at 1 mg/kg, po at 24 hrs; format: ADME, organism-based; parameters: dose 1 mg/kg, route oral; conditions: Lewis, plasma; how it was run: as §3

T1 sequence (P21453 whole entry, the tested form may be a part): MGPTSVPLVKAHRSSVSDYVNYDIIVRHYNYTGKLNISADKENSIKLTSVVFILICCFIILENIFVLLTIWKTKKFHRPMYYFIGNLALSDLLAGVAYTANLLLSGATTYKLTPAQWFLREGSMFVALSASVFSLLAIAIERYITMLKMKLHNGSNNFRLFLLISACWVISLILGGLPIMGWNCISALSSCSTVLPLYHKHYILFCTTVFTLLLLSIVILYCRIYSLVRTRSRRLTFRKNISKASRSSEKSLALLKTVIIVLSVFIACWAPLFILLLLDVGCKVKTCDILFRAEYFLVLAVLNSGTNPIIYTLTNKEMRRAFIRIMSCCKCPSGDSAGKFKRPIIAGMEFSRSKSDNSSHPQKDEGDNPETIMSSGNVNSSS
Sphingosine 1-phosphate receptor 3, sequence (Q99500 whole entry): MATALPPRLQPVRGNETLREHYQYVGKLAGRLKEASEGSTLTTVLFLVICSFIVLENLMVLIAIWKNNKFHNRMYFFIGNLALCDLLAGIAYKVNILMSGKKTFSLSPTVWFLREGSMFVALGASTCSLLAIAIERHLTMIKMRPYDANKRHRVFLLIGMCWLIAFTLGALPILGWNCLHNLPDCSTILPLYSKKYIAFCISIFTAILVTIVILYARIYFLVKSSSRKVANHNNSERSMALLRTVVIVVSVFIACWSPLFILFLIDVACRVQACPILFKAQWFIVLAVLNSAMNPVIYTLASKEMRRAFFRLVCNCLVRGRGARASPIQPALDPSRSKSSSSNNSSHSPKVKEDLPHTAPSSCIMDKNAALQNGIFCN

Efficacy [1] [%]	microsomal CLint [2] [µL/min/mg]	solubility [3] [µg/mL]	solubility [4] [µg/mL]	EC50 [5] [nM]	EC50 [6] [nM]	efflux ratio [7]	Papp [8] [×10⁻⁶ cm/s]	solubility [9] [µg/mL]	concentration at 24 h [11] [ng/mL]	Structure (SMILES)	Activity [10] [%]
87	29	< 1	27 (≈ 66.8 µM)	430	> 25000	1	1.8	< 1		COc1ccccc1C(=O)NC(=S)Nc1ccc(N2CCCCC2)c(Cl)c1	
120	26	< 1	4.1 (≈ 9.73 µM)	13			< 1	3 (≈ 7.12 µM)		COc1ccccc1C(=O)NC(=O)Nc1ccc(N2CCCCC2)c(C(F)(F)F)c1	
130	33	< 1	12 (≈ 28.5 µM)	38		1.4	12	1.1 (≈ 2.61 µM)	1	COc1ccccc1C(=O)NC(=O)Nc1ccc(-c2nccs2)c(C(F)(F)F)c1	-18
